Reference: PubChem BioAssay AID493238 (Broad Institute, 2011)
Several values for one entry are separate records, joined by “and”; a condition that tells them apart may be missing. Equal values may be shown once. Activity calls are given as the source filed them.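 Rule for the calls: active = VEGF mRNA rise whose fitted curve reaches 40% activation within the highest concentration tested on that sample; inactive = the rest, including effects opposite to expected.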

Key:
[1] = tested on: U2OS VEGF mRNA induction, RT-PCR; test: VEGF mRNA induction in U2OS cells, dose response, orthogonal assay for HIF pathway activator project, cell-based, RT-PCR, dry powder, set 2 (AID 493238)
Outline: (§1)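 Test system – human U2OS osteosarcoma cells, endogenous VEGF-A mRNA · Quantity – 2,000 U2OS cells per well · Incubation – 24 h pre-growth at 37 °C, 24 h compound treatment · Measured by – duplex TaqMan RT-qPCR (FAM VEGF-A, VIC beta-actin), 40 cycles, post-lysis · Benchmarks – DMSO as negative control · Replicates – duplicate compound pinning per dose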

[2] = as above; conditions: U2OS VEGF mRNA induction, RT-PCR; at 38 µM (top of the series)
Outline: as §1

Structure (SMILES) | AC40 [1] | activation [2]
c1ccc(-c2ccc(CNc3nc(-c4ccccn4)nnc3-c3ccccc3)cc2)cc1 | 0.303 µM | 
Oc1ccc(CNC2Cc3ccccc3C2)c2cccnc12 | 10.7 µM | 
O=C(Nc1nnc(-c2ccccc2)s1)c1cc(-c2ccccc2)on1 |  | -3.69% (inactive)
c1ccc(-c2csc(Nc3nc(-c4ccccn4)nnc3-c3ccccc3)n2)cc1 | 0.597 µM | 
c1ccc(-c2nnc(-c3ccccn3)nc2N2CCC(C3CCCCC3)C2)cc1 (configuration not stated) | 0.843 µM | 
O=C(c1cc(-c2ccccc2)on1)N1CCN(c2ccncc2)CC1 | > 38 µM (inactive) | 
c1ccc(-c2cccc(CNc3nc(-c4ccccn4)nnc3-c3ccccc3)c2)cc1 | 0.601 µM | 
COc1cccc(CNc2nc(-c3ccccn3)nnc2-c2ccccc2)c1 | 1.78 µM | 
CC(C)(C)CCNc1nc(-c2ccccn2)nnc1-c1ccccc1 | 0.768 µM and 0.974 µM | 
O=C(c1cc(-c2ccccc2)on1)N1CCC(N2CCCC2)CC1 |  | 13.9% (inactive)
O=C(NCCCO)c1cc(-c2ccccc2)on1 | 11.5 µM | 
Oc1ccc(CNC2CCc3ccccc32)c2cccnc12 (configuration not stated) | 35.1 µM | 
Cc1cccc(CNc2nc(-c3ccccn3)nnc2-c2ccccc2)c1 | 1.45 µM | 
c1ccc(-c2nnc(-c3ccccn3)nc2NCC2CCOCC2)cc1 | 7.58 µM | 
Cn1c(-c2ccccc2)cnc1Nc1nc(-c2ccccn2)nnc1-c1ccccc1 | 3.33 µM | 
O=C(NCC1CC1)c1cc(-c2ccccc2)on1 | 17.2 µM | 
Clc1cccc(CNc2nc(-c3ccccn3)nnc2-c2ccccc2)c1 | 0.87 µM | 
Cc1ccc(NC(=O)c2cc(-c3ccccc3)on2)cn1 |  | 4.7% (inactive)
CN1CCN(C(=O)c2cc(-c3ccccc3)on2)CC1 |  | 5.56% (inactive)
Cn1c(-c2ccccc2)cnc1NC(=O)c1cc(-c2ccccc2)on1 | 35.2 µM | 
COc1ccccc1N1CCN(Cc2ccc(O)c3ncccc23)CC1 | 0.519 µM | 
O=C(Nc1nc(-c2ccccc2)cs1)c1cc(-c2ccccc2)on1 |  | -5.33% (inactive)

Structure (SMILES) | AC40 [1] | activation [2]
O=C(NCCCn1ccnc1)c1cc(-c2ccccc2)on1 | 10.7 µM | 
Cn1c(NC(=O)c2cc(-c3ccccc3)on2)nc2ccccc21 |  | -9.2% (inactive)
O=C(Nc1ccc2ccccc2n1)c1cc(-c2ccccc2)on1 |  | 4.54% (inactive)
C=CCNc1nc(-c2ccccn2)nnc1-c1ccccc1 | 4.47 µM | 
OCC1CCN(Cc2ccc(O)c3ncccc23)CC1 | 3.56 µM | 
c1ccc(-c2nnc(-c3ccccn3)nc2NCCN2CCOCC2)cc1 | 8.15 µM | 
Cc1ccc(CNc2nc(-c3ccccn3)nnc2-c2ccccc2)cc1 | 0.892 µM | 
c1ccc(-c2nnc(-c3ccccn3)nc2N2CCC(c3ccccc3)C2)cc1 (configuration not stated) | 1.52 µM | 
Oc1ccc(CN2CCC(Cc3ccccc3)CC2)c2cccnc12 | 6.76 µM | 
c1ccc(-c2nnc(Nc3nc(-c4ccccn4)nnc3-c3ccccc3)s2)cc1 | 1.3 µM | 
O=C(NCCN1CCOCC1)c1cc(-c2ccccc2)on1 | 28.8 µM | 
O=C(NC1CCc2ccccc2C1)c1cc(-c2ccccc2)on1 (configuration not stated) | > 38 µM (inactive) | 
CN(C)CCNC(=O)c1cc(-c2ccccc2)on1 |  | 5.67% (inactive)
O=C(c1cc(-c2ccccc2)on1)N1CCc2cccnc21 |  | 5.33% (inactive)
Cc1cccc(NC(=O)c2cc(-c3ccccc3)on2)n1 |  | 16.6% (inactive)
C[C@@H](Nc1nc(-c2ccccn2)nnc1-c1ccccc1)c1ccccc1 | 2.22 µM | 
O=C(NCC1CCCCC1)c1cc(-c2ccccc2)on1 |  | -2.71% (inactive)
N#CC1(c2ccccc2)CCN(Cc2ccc(O)c3ncccc23)CC1 | 28.3 µM | 
CN(C)c1nc(-c2ccccn2)nnc1-c1ccccc1 | 8.23 µM | 
Cc1cccc(Nc2nc(-c3ccccn3)nnc2-c2ccccc2)n1 | 2.98 µM | 
c1ccc(CCNc2nc(-c3ccccn3)nnc2-c2ccccc2)cc1 | 4.92 µM | 
Cc1ccccc1CNc1nc(-c2ccccn2)nnc1-c1ccccc1 | 1.02 µM | 

Structure (SMILES) | AC40 [1] | activation [2]
c1ccc(-c2nnc(-c3ccccn3)nc2Nc2nc3ccccc3s2)cc1 | 0.51 µM | 
c1ccc(-c2nnc(-c3ccccn3)nc2N2CCN(c3ccncc3)CC2)cc1 | 2.12 µM | 
c1ccc(-c2cnc(Nc3nc(-c4ccccn4)nnc3-c3ccccc3)s2)cc1 | 0.4 µM | 
O=C(Nc1cnc2ccccc2c1)c1cc(-c2ccccc2)on1 |  | -1.59% (inactive)
Cc1ccccc1CNC(=O)c1cc(-c2ccccc2)on1 |  | 35.3% (inactive)
c1ccc(-c2nnc(-c3ccccn3)nc2NCCCN2CCOCC2)cc1 | 6.5 µM | 
C[C@H](Nc1nc(-c2ccccn2)nnc1-c1ccccc1)C1CCCCC1 | 1.39 µM | 
CC(C)(C)c1ccc(CNc2nc(-c3ccccn3)nnc2-c2ccccc2)cc1 | 0.397 µM | 
CC1CN(Cc2ccc(O)c3ncccc23)CC(C)O1 (configuration not stated) | 9.15 µM | 
c1ccc(-c2nnc(-c3ccccn3)nc2NCCc2ccccn2)cc1 | 5.54 µM | 
O=C(Nc1ncc2ccccc2n1)c1cc(-c2ccccc2)on1 | 36.2 µM | 
O=C(NCCN1CCCCC1)c1cc(-c2ccccc2)on1 |  | -5.63% (inactive)
OCCCNc1nc(-c2ccccn2)nnc1-c1ccccc1 | 8.34 µM | 
O=C(NCc1ccccc1)c1cc(-c2ccccc2)on1 |  | -10.1% (inactive)
CC(C)(C)CCNC(=O)c1cc(-c2ccccc2)on1 | > 38 µM (inactive) | 
c1ccc(-c2nnc(-c3ccccn3)nc2NCC2CCCCC2)cc1 | 1.3 µM | 
Cc1cccc(CNC(=O)c2cc(-c3ccccc3)on2)c1 |  | 8.64% (inactive)
O=C(Nc1ncc(-c2ccccc2)o1)c1cc(-c2ccccc2)on1 |  | -1.45% (inactive)
CC(C)(C)OC(=O)N1CCN(Cc2ccc(O)c3ncccc23)CC1 | 10.2 µM | 
O=C(NC1Cc2ccccc2C1)c1cc(-c2ccccc2)on1 |  | 2.5% (inactive)
c1ccc(-c2nnc(-c3ccccn3)nc2NCc2cccnc2)cc1 | 2.84 µM | 
Cc1ccc(CNc2nc(-c3ccccn3)nnc2-c2ccccc2)cc1C | 0.772 µM | 

Structure (SMILES) | AC40 [1] | activation [2]
O=C(Nc1cn2ccccc2n1)c1cc(-c2ccccc2)on1 | 18.6 µM | 
O=C(c1cc(-c2ccccc2)on1)N1CCC(N2CCOCC2)CC1 |  | 2.34% (inactive)
Oc1ccc(CN2CCc3ccccc3C2)c2cccnc12 | 5.31 µM and 5.35 µM | 
c1ccc(-c2nnc(-c3ccccn3)nc2NCC2CC2)cc1 | 2.4 µM | 
Cc1ccc(CNC(=O)c2cc(-c3ccccc3)on2)cc1 |  | 8.66% (inactive)
c1ccc(-c2nnc(-c3ccccn3)nc2N2CCC(N3CCOCC3)CC2)cc1 | 6.52 µM | 
O=C(NCCCCO)c1cc(-c2ccccc2)on1 | 5.01 µM | 
Oc1ccc(CN2CCC3CCCCC3C2)c2cccnc12 (configuration not stated) | 3.2 µM | 
c1ccc(CNc2nc(-c3ccccn3)nnc2-c2ccccc2)cc1 | 1.6 µM | 
CN1CCN(c2nc(-c3ccccn3)nnc2-c2ccccc2)CC1 | 5.95 µM | 
O=C(c1cc(-c2ccccc2)on1)N1CCC(CO)CC1 |  | 9.68% (inactive)
O=C(Nc1nc2ccccc2s1)c1cc(-c2ccccc2)on1 |  | 18.7% (inactive)
c1ccc(-c2nnc(-c3ccccn3)nc2NCc2ccccn2)cc1 | 4.53 µM | 
COc1ccc(CNc2nc(-c3ccccn3)nnc2-c2ccccc2)cc1 | 1.92 µM | 
C[C@@H](Nc1nc(-c2ccccn2)nnc1-c1ccccc1)C1CCCCC1 | 0.571 µM | 
O=C(NCCCN1CCOCC1)c1cc(-c2ccccc2)on1 | 23 µM | 
OCC1CCN(c2nc(-c3ccccn3)nnc2-c2ccccc2)CC1 | 10.5 µM | 
CCCCNC(=O)c1cc(-c2ccccc2)on1 | 14.6 µM | 
c1ccc(-c2nnc(-c3ccccn3)nc2Nc2cnc3ccccc3n2)cc1 | 1.1 µM | 
Cc1ccc(Nc2nc(-c3ccccn3)nnc2-c2ccccc2)cn1 | 6.12 µM | 
CC(Nc1nc(-c2ccccn2)nnc1-c1ccccc1)c1ccccc1 (configuration not stated) | 1.37 µM | 
